# The list is not random: actives were taken first. Their share in the collection is about 1.7%.
# Rpn11 inh – Rpn11 (human) deubiquitinase inhibition | O00487 | human 26S proteasome, Ub4-pepOG fluorescence polarization; 20S core pre-blocked with epoxomicin | inhibition, % at 20 µM | actives 0.59% (n = 360,000) | AID 588493;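 active = inhibition at 20 µM, scaled to each plate's controls, above about 33%, limit read from the data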
# IDE cell activ – boosts human insulin-degrading enzyme activity in HEK cells | P14735 | FAbeta-B cleavage, fluorescence polarization; 0% vehicle, 100% cell-free pure enzyme wells | activation, % at 5.96 µM | actives 0.073% (n = 340,000) | AID 493087;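 active = activation above the mean of all tested compounds plus 3 SD, set per screening campaign, cut at about 17% in these data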
# HNF4A DNA FP – change in binding of human HNF4 alpha to DNA | P41235 | HNF4a-FITC DNA binding, fluorescence polarization, 1 h | activity change, % at 10 µM | actives 0.3% (n = 360,000) | AID 1224865; in the data active = activity change above about 30%, passing the limit was not always enough
# CSN deneddyl inh – inhibitors of human CSN-mediated cullin deneddylation | Q92905 | Purified CSN, SCF-Nedd8-OG deneddylation, fluorescence polarization | inhibition, % at 12.5 µM | actives 0.38% (n = 360,000) | AID 651999;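 active = pattern-corrected inhibition above about 35%, with an unprinted fluorescence ratio check between 0.5 and 1.5, limit read from the data, passing the limit was not always enough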;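 note: 0% = enzyme with substrate and 100% = substrate without enzyme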
#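 Material: human Csn5 produced in HEK293T cells; Input: enzyme 0.24 nM; Reagent: SCFSkp2-Nedd8OG substrate at 10 nM final; Dosing: 12.5 µM compound; Incubation: 90 min reaction at room temperature; Detection: fluorescence polarization of the substrate; Evaluation: % inhibition of substrate cleavage by Csn5; Control set: substrate-only high control, full reaction low control.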
# IDE cell inh – cellular human IDE inhibition; P14735; HEK cells, FAbetaB cleavage, fluorescence polarization; inhibition, % at 5.59 µM; actives 0.41% (n = 320,000); AID 434962;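 active = percent inhibition above the average of all tested compounds plus 3 SD, set per screening campaign, cut at about 16% in these data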;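 note: IDE supplied by intact live HEK cells; FP after avidin binding of uncleaved biotin substrate so inhibition keeps polarization high; 0% = DMSO wells and 100% = 60 µM reference IDE inhibitor Ii1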
# TPT1 inh – blocks Candida albicans tRNA 2'-phosphotransferase; recombinant caTPT1, FP RNA substrate dephosphorylation; inhibition, % at 5 µM; actives 0.81% (n = 300,000); AID 1962;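 active = inhibition above the mean of all tested compounds plus 3 SD, set per screening campaign, cut at about 24% in these data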;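 note: plate controls were DMSO alone for no effect and ferristatin control at 100 nM for full effect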
# Rpn11 confirm – confirmation of human proteasome Rpn11 inhibitors; shares compounds with Rpn11 inh; purified human 26S proteasome, Ub4-pepOG fluorescence polarization; proteasome pretreated with epoxomicin; inhibition, % at 20 µM; actives 29% (n = 1,900)
# MMP-2 counter – blocks human MMP-2, flagging nonselective RPN11 hits; AID 602330; recombinant MMP-2, FRET peptide cleavage fluorescence; actives 4% (n = 1,900); shares compounds with Rpn11 inh; inhibition, % at 20 µM;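 note: human MMP-2 activated beforehand with APMA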
# Thrombin FP – thrombin (bovine) inhibition counter-screen. inhibition, % at 20 µM. bovine thrombin cleavage of Ub4-pepOG, fluorescence polarization. actives 13% (n = 1,900). shares compounds with Rpn11 inh. AID 602333;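 active = mean inhibition at least 40% at 20 µM, or signal 3 deviations below plate average, so some actives read negative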;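 note: plate controls were thrombin with DMSO for no effect and buffer wells lacking thrombin for full effect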
# Target sequence (P00735 whole entry, looked up): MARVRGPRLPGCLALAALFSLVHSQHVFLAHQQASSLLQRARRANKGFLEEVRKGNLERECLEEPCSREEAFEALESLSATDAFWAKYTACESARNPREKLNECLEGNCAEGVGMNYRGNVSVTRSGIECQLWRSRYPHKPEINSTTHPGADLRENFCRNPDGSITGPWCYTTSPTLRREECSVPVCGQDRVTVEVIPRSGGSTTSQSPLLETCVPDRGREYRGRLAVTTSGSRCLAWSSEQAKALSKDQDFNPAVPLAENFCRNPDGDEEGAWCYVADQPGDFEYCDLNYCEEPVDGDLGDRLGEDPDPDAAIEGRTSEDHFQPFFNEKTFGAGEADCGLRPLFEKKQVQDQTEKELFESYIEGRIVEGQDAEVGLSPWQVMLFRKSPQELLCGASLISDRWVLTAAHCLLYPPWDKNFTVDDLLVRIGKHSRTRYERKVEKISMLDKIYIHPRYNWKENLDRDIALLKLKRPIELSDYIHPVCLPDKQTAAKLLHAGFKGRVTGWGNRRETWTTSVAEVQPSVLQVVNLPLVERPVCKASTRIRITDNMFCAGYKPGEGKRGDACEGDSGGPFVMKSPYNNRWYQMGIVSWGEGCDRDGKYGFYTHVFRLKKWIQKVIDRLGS
# * hit, by the source's call; · = not tested or not shown; ! = not active in a repeat. Cut-off read from the data, not from the text of the source, unless noted: active = inhibition above about 40%; inactive = the rest.
SMILES,Rpn11 inh,IDE cell activ,HNF4A DNA FP,CSN deneddyl inh,IDE cell inh,TPT1 inh,Rpn11 confirm,MMP-2 counter,Thrombin FP
C#CCn1c(=NC(=O)c2cccs2)sc2cccc(OC)c21,68.4*,-3.3,12.1,-1.8,0.5,-2.2,50.1*,6.6,-8.8
C[C@@H]1CN([C@H](C)CO)C(=O)CCCn2nncc2CO[C@H]1CN(C)C(=O)Nc1cccc2ccccc12,-4.3,·,6.4,3.7,·,·,·,·,·
CCCCCCCCN1C(=O)[C@H](CC(=O)NCC2CCCCC2)C[C@@]2(C(=O)OC)CCCCC=C12,·,·,-1.1,1.1,·,·,·,·,·
CCN(CC)c1cc(C(F)(F)F)nc(-c2ccccn2)n1,143.9*,3.1,4.4,0.3,4.2,1.7,-10.7,-12.4,-21.2
C=CC1=C(C(=O)O)N2C(=O)C(NC(=O)Cc3ccccc3)C2SC1 (stereo not given),137.5*,1.5,-56.0,54.3*,-1.7,2.8,34.3,31.3,-19.8
CCCCC(=O)Nc1ccc(C(=O)NN2C(=O)c3ccccc3C2=O)cc1,2.5,6.4,-1.5,4.7,1.5,-0.6,·,·,·
Cc1cccc(C)c1NC(=O)C(c1ccnc2ccccc12)N1CCN(C)CC1 (stereo not given),·,·,-4.4,-0.8,·,·,·,·,·
CC(C)C(=O)NC(c1ccccc1)c1cc([N+](=O)[O-])c2cccnc2c1O (stereo not given),44.8*,3.5,-5.9,-1.1,5.9,1.1,47.2*,42.7*,-1.2
COc1cccc(C(=O)Nc2cccc(-c3ccccc3)c2)c1,48.6*,2.6,-19.9,-3.4,1.4,0.8,3.9,5.1,-6.0
Cc1nc2ncnn2c(C)c1CCC(=O)N1CC(C)CC(C)C1 (stereo not given),-6.7,1.2,2.6,-2.5,-0.2,-4.0,·,·,·
C=CC(=C)CC(NC)c1ccccc1 (stereo not given),50.1*,-0.2,28.4,47.4*,-0.8,-0.2,36.5,-9.0,-14.1
COc1ccc(COc2ccsc2C(=O)Nc2ccc(Cl)c(Cl)c2)cc1,44.3*,-4.2,0.8,-3.0,-3.5,3.3,9.3,-20.1,-12.8
Cc1cccc(OCCCC(=O)N2CCCCCC2)c1C,47.4*,-1.4,5.7,3.7,·,·,-15.8,-1.3,-17.6
COc1cc(Cl)c(C)cc1NC(=O)CSc1sc2c(O)cc(=O)[nH]c2c1C#N,40.0*,-0.8,-26.8,22.1,-1.8,8.1,-5.3,2.2,-22.4
CC(C)N1CCN(Cc2ccc(Sc3nncn3C)o2)CC1CCO (stereo not given),0.0,7.9,1.6,-5.0,-0.1,1.5,·,·,·
O=C(O)c1ccc(/C=C/c2nc3ccccc3c(=O)[nH]2)cc1,-1.8,2.9,-1.7,-0.2,-3.3,-3.8,·,·,·
O=C(/C=C/c1ccc([N+](=O)[O-])cc1)c1ccccc(=O)c1O,42.2*,0.6,-1.4,17.9,·,·,-1.8,-1.9,-15.3
O=C(N/N=C/c1c(O)ccc2ccccc12)C(=O)N1CCCC1,12.6,·,7.5,3.7,·,·,·,·,·
CCCCc1ccc(-c2csc(/C(C#N)=C\c3ccco3)n2)cc1,40.8*,4.2,4.1,26.5,1.7,7.5,6.5,-5.1,0.8
CCN(CC)S(=O)(=O)c1ccc(N2CCN(C)CC2)c(NC(=O)Nc2ccc(C)cc2)c1,2.8,-0.6,-1.2,2.2,-3.5,-0.9,·,·,·
COc1ccc(/C=C/C(=O)NNC(=O)C(C)Oc2ccccc2F)cc1OC (stereo not given),-1.9,-3.1,-2.9,0.0,-3.0,·,·,·,·
COC(=O)Nc1ccc(N2CCOCC2)c(S(=O)(=O)N2CCOCC2)c1,-3.5,4.9,8.0,-1.1,-10.0,-2.9,·,·,·

# Assay outcomes from PubChem BioAssay.
